This passage reports EC50 results from BindingDB's records for doi:10.1016/j.bmc.2014.09.025 (Johns Hopkins University, 2014).

The target in the assay is T1, Mas-related G-protein coupled receptor member X1 (Mus musculus, UniProt Q8CIP3).
T1 sequence (Q8CIP3 whole entry): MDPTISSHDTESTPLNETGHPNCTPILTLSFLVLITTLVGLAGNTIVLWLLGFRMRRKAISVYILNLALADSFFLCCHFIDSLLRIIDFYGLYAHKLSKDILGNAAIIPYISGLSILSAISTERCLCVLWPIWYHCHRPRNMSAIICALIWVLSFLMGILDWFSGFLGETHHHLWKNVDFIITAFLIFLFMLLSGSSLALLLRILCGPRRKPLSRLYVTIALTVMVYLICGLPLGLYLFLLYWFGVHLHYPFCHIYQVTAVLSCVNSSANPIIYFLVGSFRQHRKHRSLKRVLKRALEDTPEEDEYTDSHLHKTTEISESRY
The assay can be described thus: Agonist activity at mouse MrgC11 transfected in HEK293 cells by FLIPR assay. Put shortly:
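Rodent Mrg receptors were transiently transfected into HEK293 or KNRK cells, which were plated at 25,000 cells/well and imaged 2 days later. Cells were loaded with 2 μM Fluo 4AM and 1% Trypan Red in HBSS for 50 min at 37°C, then held 10 min at room temperature.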

For orientation: EC50 means the concentration giving half of the maximal effect. `N=C(N)Nc1cccc(C(N)C(=O)N[C@@H](Cc2ccccc2)C(N)=O)c1` (stereo partly specified) yielded an EC50 of 31.6 µM.
